The source made the active and inactive calls. The rule behind the calls is not given here.
Key:
[1] = tested on: Panel ovarian (Carcinoma cell lines); assay: Anticancer activity against human Panel ovarian (Carcinoma cell lines) assessed as lethality incubated for 48 hrs by Sulphorhodamine B assay; assay type: functional
Calf thymus DNA [2] = assay: Binding affinity to calf thymus DNA assessed as decrease in maximum emission wavelength at pH 7.4 at 10 uM by fluorescence spectroscopy; assay type: nucleic-acid assay; settings: Bos taurus
How it was run: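 Compound was held constant (10 μM per legend; 20 μM in methods) and titrated with ct-DNA (0–20 μM) in 10 mM phosphate buffer, pH 7.4. Emission spectra were excited at 300 nm, with a buffer-only control. Binding constant came from a Benesi–Hildebrand plot.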

[3] = tested on: Panel prostate (Carcinoma cell lines); assay: Anticancer activity against human Panel prostate (Carcinoma cell lines) assessed as lethality incubated for 48 hrs by Sulphorhodamine B assay; assay type: functional
[4] = molecular target: DNA topoisomerase 2-alpha (Homo sapiens) (UniProt P11388); assay: Inhibition of human DNA topoisomerase II-alpha mediated supercoiled pHOT1 plasmid DNA relaxation at 100 uM incubated for 30 mins by ethidium bromide staining based agarose gel electrophoresis analysis
Sequence of DNA topoisomerase 2-alpha (Homo sapiens) (P11388 whole entry): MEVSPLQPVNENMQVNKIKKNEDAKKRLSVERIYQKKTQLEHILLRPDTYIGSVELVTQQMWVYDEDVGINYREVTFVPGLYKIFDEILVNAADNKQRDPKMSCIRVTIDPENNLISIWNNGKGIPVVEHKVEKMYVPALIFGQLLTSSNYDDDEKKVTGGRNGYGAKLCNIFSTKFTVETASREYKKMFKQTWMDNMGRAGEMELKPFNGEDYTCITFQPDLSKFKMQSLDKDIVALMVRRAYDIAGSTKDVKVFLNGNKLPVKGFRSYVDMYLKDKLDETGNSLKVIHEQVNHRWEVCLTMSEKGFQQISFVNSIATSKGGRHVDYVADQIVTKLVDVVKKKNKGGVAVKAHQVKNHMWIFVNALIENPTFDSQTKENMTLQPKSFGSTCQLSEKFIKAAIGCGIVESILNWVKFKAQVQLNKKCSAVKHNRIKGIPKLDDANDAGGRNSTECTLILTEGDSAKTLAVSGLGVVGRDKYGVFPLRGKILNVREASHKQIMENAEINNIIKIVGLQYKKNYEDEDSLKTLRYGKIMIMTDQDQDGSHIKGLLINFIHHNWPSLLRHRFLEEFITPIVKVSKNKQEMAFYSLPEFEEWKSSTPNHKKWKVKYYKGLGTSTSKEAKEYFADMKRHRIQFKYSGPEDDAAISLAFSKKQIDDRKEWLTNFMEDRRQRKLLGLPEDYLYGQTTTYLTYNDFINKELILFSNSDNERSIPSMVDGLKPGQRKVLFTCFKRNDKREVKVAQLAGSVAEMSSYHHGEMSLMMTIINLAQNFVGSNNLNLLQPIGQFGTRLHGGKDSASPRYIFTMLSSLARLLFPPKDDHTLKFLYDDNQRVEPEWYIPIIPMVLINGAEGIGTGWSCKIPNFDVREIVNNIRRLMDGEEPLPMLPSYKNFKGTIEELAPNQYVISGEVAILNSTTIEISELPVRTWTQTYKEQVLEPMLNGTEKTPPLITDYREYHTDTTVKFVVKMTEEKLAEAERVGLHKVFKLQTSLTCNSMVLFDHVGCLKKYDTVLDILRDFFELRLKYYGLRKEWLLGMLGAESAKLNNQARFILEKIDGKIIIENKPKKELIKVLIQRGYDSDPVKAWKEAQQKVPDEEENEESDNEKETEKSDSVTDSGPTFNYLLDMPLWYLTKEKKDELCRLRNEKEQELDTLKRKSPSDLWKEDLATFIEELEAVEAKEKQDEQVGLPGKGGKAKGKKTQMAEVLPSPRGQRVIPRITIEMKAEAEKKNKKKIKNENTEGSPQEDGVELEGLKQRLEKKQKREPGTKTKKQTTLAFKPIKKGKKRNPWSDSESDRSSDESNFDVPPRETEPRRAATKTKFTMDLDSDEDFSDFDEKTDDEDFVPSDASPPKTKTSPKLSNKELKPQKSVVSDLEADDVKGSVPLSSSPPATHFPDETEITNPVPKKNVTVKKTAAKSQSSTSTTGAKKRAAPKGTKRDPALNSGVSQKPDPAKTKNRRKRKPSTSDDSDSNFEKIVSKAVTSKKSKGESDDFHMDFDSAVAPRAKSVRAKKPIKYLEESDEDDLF
How it was run: (§1)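 Reaction buffer: 50 mM Tris-Cl pH 8.0, 120 mM KCl, 10 mM MgCl2, 0.5 mM ATP, 0.5 mM DTT. Each reaction held 500 ng supercoiled pHOT1 and 1 U human Topo IIα, with compound at 10–100 μM, for 30 min at 37 °C. Reactions were stopped with glycerol/EDTA/bromophenol blue, run on 1% agarose in TBE, and stained with ethidium bromide. Etoposide 25 μM was the positive control.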

[5] = tested on: Panel ovarian (Carcinoma cell lines); assay: Anticancer activity against human Panel ovarian (Carcinoma cell lines) assessed as cell growth inhibition incubated for 48 hrs by Sulphorhodamine B assay; assay type: functional
How it was run: (§2)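 NCI-60 five-dose screen. Cells in RPMI 1640 with 5% FBS and 2 mM L-glutamine were plated at 5,000–40,000 cells/well and held 24 h before dosing. Compounds came from DMSO stocks and were given at five concentrations (10-fold or ½-log dilutions) for 48 h at 37 °C. Adherent cells were TCA-fixed and stained with SRB; A515 was read. GI50 was set from growth = 50% and TGI from Ti = Tz, using Tz/C/Ti.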

Calf thymus DNA [6] = assay: Displacement of Ethidium bromide from calf thymus DNA/EtBr complex assessed as decrease in fluorescent intensity by fluorescence based EtBr-displacement assay; assay type: nucleic-acid assay; settings: Bos taurus
How it was run: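 ct-DNA (0–20 μM) was pre-mixed with ethidium bromide, diluted from a 1 mM stock. Compound was then added in 2 μM steps up to 50 μM, with mixing after each addition. Emission was recorded with excitation at 480 nm.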

[7] = molecular target: T1, DNA topoisomerase 1 (Homo sapiens) (UniProt P11387); assay: Inhibition of human DNA topoisomerase I mediated supercoiled pHOT1 plasmid DNA relaxation upto 100 uM incubated for 30 mins by ethidium bromide staining based agarose gel electrophoresis analysis
T1 sequence (whole entry): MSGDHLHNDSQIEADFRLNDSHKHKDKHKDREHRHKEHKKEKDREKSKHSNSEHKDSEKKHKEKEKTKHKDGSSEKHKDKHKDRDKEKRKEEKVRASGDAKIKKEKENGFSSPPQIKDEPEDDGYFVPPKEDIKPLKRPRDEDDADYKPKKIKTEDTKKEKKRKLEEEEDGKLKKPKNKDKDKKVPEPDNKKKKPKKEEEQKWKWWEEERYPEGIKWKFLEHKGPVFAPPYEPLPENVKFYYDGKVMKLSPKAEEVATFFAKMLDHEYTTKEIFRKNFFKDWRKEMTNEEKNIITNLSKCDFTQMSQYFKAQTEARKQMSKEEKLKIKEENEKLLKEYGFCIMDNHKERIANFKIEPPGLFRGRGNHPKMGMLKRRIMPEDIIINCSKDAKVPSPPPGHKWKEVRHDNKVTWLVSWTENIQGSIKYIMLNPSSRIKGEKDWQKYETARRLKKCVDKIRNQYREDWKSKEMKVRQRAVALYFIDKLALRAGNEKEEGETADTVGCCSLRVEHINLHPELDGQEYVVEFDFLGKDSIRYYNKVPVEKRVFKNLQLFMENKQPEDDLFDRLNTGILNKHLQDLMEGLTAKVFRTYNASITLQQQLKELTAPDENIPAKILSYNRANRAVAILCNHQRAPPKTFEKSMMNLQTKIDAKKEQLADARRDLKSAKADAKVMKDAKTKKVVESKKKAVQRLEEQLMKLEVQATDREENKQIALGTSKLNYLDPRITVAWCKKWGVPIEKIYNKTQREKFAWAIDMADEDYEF

[8] = tested on: Panel renal (Carcinoma cell lines); assay: Anticancer activity against human Panel renal (Carcinoma cell lines) assessed as lethality incubated for 48 hrs by Sulphorhodamine B assay; assay type: functional
[9] = Anticancer activity against human Non-small cell lung cancer cell line assessed as cell growth inhibition incubated for 48 hrs by Sulphorhodamine B assay; assay type: functional; how it was run: as §2
[10] = tested on: Panel breast (Carcinoma cell lines); assay: Anticancer activity against human Panel breast (Carcinoma cell lines) assessed as total growth inhibition incubated for 48 hrs by Sulphorhodamine B assay; assay type: functional; how it was run: as §2
[11] = tested on: Panel melanoma (Carcinoma cell lines); assay: Anticancer activity against human Panel melanoma (Carcinoma cell lines) assessed as total growth inhibition incubated for 48 hrs by Sulphorhodamine B assay; assay type: functional; how it was run: as §2
[12] = tested on: Panel colon (Carcinoma cell lines); assay: Anticancer activity against human Panel colon (Carcinoma cell lines) assessed as lethality incubated for 48 hrs by Sulphorhodamine B assay; assay type: functional
[13] = tested on: Panel breast (Carcinoma cell lines); assay: Anticancer activity against human Panel breast (Carcinoma cell lines) assessed as cell growth inhibition incubated for 48 hrs by Sulphorhodamine B assay; assay type: functional; how it was run: as §2
[14] = tested on: Panel CNS (Carcinoma cell lines); assay: Anticancer activity against human Panel CNS (Carcinoma cell lines) assessed as cell growth inhibition incubated for 48 hrs by Sulphorhodamine B assay; assay type: functional; how it was run: as §2
[15] = tested on: Panel leukemia (Carcinoma cell lines); assay: Anticancer activity against human Panel leukemia (Carcinoma cell lines) assessed as total growth inhibition incubated for 48 hrs by Sulphorhodamine B assay; assay type: functional
[16] = molecular target: DNA topoisomerase 2-alpha (Homo sapiens) (UniProt P11388); assay: Inhibition of human DNA topoisomerase II-alpha mediated supercoiled pHOT1 plasmid DNA relaxation at 50 uM incubated for 30 mins by ethidium bromide staining based agarose gel electrophoresis analysis; how it was run: as §1
[17] = tested on: Panel renal (Carcinoma cell lines); assay: Anticancer activity against human Panel renal (Carcinoma cell lines) assessed as total growth inhibition incubated for 48 hrs by Sulphorhodamine B assay; assay type: functional
[18] = Anticancer activity against human Non-small cell lung cancer cell line assessed as total growth inhibition incubated for 48 hrs by Sulphorhodamine B assay; assay type: functional; how it was run: as §2
[19] = tested on: Panel leukemia (Carcinoma cell lines); assay: Anticancer activity against human Panel leukemia (Carcinoma cell lines) assessed as cell growth inhibition incubated for 48 hrs by Sulphorhodamine B assay; assay type: functional; how it was run: as §2
[20] = tested on: Panel CNS (Carcinoma cell lines); assay: Anticancer activity against human Panel CNS (Carcinoma cell lines) assessed as total growth inhibition incubated for 48 hrs by Sulphorhodamine B assay; assay type: functional; how it was run: as §2
[21] = tested on: Panel melanoma (Carcinoma cell lines); assay: Anticancer activity against human Panel melanoma (Carcinoma cell lines) assessed as cell growth inhibition incubated for 48 hrs by Sulphorhodamine B assay; assay type: functional; how it was run: as §2
[22] = tested on: Panel breast (Carcinoma cell lines); assay: Anticancer activity against human Panel breast (Carcinoma cell lines) assessed as lethality incubated for 48 hrs by Sulphorhodamine B assay; assay type: functional; settings: read-out: LC50 (the source's name)
[23] = molecular target: DNA topoisomerase 2-alpha (Homo sapiens) (UniProt P11388); assay: Inhibition of human DNA topoisomerase II-alpha mediated supercoiled pHOT1 plasmid DNA relaxation at 75 uM incubated for 30 mins by ethidium bromide staining based agarose gel electrophoresis analysis; how it was run: as §1
[24] = tested on: Panel CNS (Carcinoma cell lines); assay: Anticancer activity against human Panel CNS (Carcinoma cell lines) assessed as lethality incubated for 48 hrs by Sulphorhodamine B assay; assay type: functional
[25] = tested on: Panel melanoma (Carcinoma cell lines); assay: Anticancer activity against human Panel melanoma (Carcinoma cell lines) assessed as lethality incubated for 48 hrs by Sulphorhodamine B assay; assay type: functional

Compound	LC50 (concentration killing 50% of cells) [1]	Activity (Calf thymus DNA [2])	LC50 [3]	inhibition [4]	GI50 [5]	Activity (Calf thymus DNA [6])	inhibition [7]	LC50 (50% lethal concentration) [8]	GI50 [9]	TGI [10]	TGI [11]	LC50 (lethal concentration, 50% cell kill) [12]	GI50 [13]	GI50 [14]	TGI [15]	inhibition [16]	TGI [17]	TGI [18]	GI50 [19]	TGI [20]	also measured
Fc1ccc(Nc2nc(Nc3ccc(-c4nc5ccccc5[nH]4)cc3)c3cn[nH]c3n2)cc1	28.9 µM	Active	9.22 µM	Active	2490 nM	Active	inactive	18.2 µM	2110 nM	4.8 µM	3.74 µM	6.8 µM	1990 nM	2060 nM	6.33 µM	Active	7.35 µM	5.37 µM	2620 nM	5.08 µM	GI50 [21]: 2800 nM; CC50 [22]: 19 µM; inhibition [23]: Active; LC50 (concentration killing 50% of cells) [24]: 20.4 µM; LC50 (lethal concentration 50) [25]: 6.92 µM
OCCN1CCN(c2nc(Nc3ccc(-c4nc5ccccc5[nH]4)cc3)c3cn[nH]c3n2)CC1	6.09 µM	Active	5.97 µM	Active	1840 nM	Active	inactive	5.85 µM	1570 nM	3.83 µM	3.41 µM	5.71 µM	1800 nM	1470 nM	1.22 µM	Active	3.26 µM	3.23 µM	440 nM	3.26 µM	GI50 [21]: 1810 nM; CC50 [22]: 7.02 µM; inhibition [23]: Active; LC50 (concentration killing 50% of cells) [24]: 5.72 µM; LC50 (lethal concentration 50) [25]: 5.83 µM
